Assay type in all cases: functional
Details in all cases: read-out: GI

In one assay the test system is IMR-32. The assay can be described thus: Growth inhibition of human IMR32 cells at 10 uM by sulforhodamine B assay. The method in brief:
(§1)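 Single-dose 10 µM screen by sulforhodamine B assay, reported as percent inhibition of cell proliferation. Cells grown in medium with 10% heat-inactivated FBS at 37 °C, 5% CO2, and treated at about 70% confluence or in log phase. Compounds dissolved in DMSO; controls received vehicle (<0.5% v/v).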

The test system of a further assay is SK-N-SH. The assay is described as follows: Growth inhibition of human SK-N-SH cells at 10 uM by sulforhodamine B assay. In a few lines:
as §1
A general note: Sulforhodamine B stains cellular protein and so reports cell mass.

For the next assay, the system named is SiHa. The assay can be described thus: Growth inhibition of human SiHa cells at 10 uM by sulforhodamine B assay. In a few lines: as §1
The next assay deals with SW-620. The assay is described as follows: Growth inhibition of human SW620 cells at 10 uM by sulforhodamine B assay. In a few lines:
as §1

Another assay deals with HCT-15. The assay is described as follows: Growth inhibition of human HCT15 cells at 10 uM by sulforhodamine B assay. In a few lines:
as §1

The nature of assay [1]: Growth inhibition of human 502713 cells at 10 uM by sulforhodamine B assay. The method in brief:
as §1

A further assay deals with OVCAR-5. The assay can be described thus: Growth inhibition of human OVCAR5 cells at 10 uM by sulforhodamine B assay. In a few lines: as §1
In a further assay the test system is DU-145. The assay is described as follows: Growth inhibition of human DU145 cells at 10 uM by sulforhodamine B assay. The method in brief:
as §1

A further assay relates to A549. The assay can be described thus: Growth inhibition of human A549 cells at 10 uM by sulforhodamine B assay. The method in brief: as §1
A further assay concerns HEp-2. The assay is described as follows: Growth inhibition of human Hep2 cells at 10 uM by sulforhodamine B assay. In a few lines: as §1

For `O=c1[nH]cc(F)c(=O)[nH]1` [FLUOROURACIL], the inhibition of growth at 10 µM worked out at 71% in the assay on IMR-32; 7% with SK-N-SH; 44% with SiHa; 76% with SW-620; 44% in the assay on HCT-15; 21% in [1]. Besides, in the assay with OVCAR-5, the inhibition of growth at 10 µM is 22%.
As to `COc1ccc(Nc2ncccc2C(=O)Nc2nc3ccc(OC)cc3s2)cc1`, the inhibition of growth at 10 µM amounted to 40% with IMR-32; 44% with SK-N-SH; 55% with SiHa; 43% with SW-620; 0% in the assay on HCT-15; 21% in assay [1]. Besides, the inhibition of growth at 10 µM was 22% with DU-145, 20% with A549, 0% with HEp-2 and 8% in the assay with OVCAR-5.
In the case of `O=S1(=O)c2ccccc2N(c2ccccc2)c2nc(-c3cccnc3Nc3ccc(Cl)cc3Cl)nn21`, the inhibition of growth at 10 µM in the assay on IMR-32 worked out at 11%; with SK-N-SH it was 23%; in the assay with SiHa, 23%; in the assay on SW-620 it was 27%; with HCT-15, 0%; in assay [1] it was 19%. In addition, the inhibition of growth at 10 µM in the assay on DU-145 was 20%; with A549, 66%; with HEp-2, 25%; with OVCAR-5, 8%.
In the case of `COc1ccc2nc(NC(=O)c3cccnc3Nc3ccc(Cl)cc3)sc2c1`, the inhibition of growth at 10 µM in the assay with IMR-32 was 24%; with SK-N-SH, 23%; with SiHa it was 31%; with SW-620, 15%; in the assay with HCT-15 it was 44%; in [1], 10%. Further, the inhibition of growth at 10 µM in the assay on DU-145 is 25%; with A549 it was 10%; with HEp-2, 13%; in the assay with OVCAR-5 it was 10%.
As to `O=S1(=O)c2ccccc2N(c2ccccc2)c2nc(-c3cccnc3Nc3ccc(Cl)cc3)nn21`, the inhibition of growth at 10 µM in the assay with IMR-32 was 31%; in the assay on SK-N-SH, 27%; with SiHa it was 30%; in the assay with SW-620, 68%; in the assay on HCT-15 it was 0%; in [1], 18%. Moreover, the inhibition of growth at 10 µM in the assay on DU-145 came out at 6%; with A549, 46%; with HEp-2 it was 57%; with OVCAR-5 it was 1%.
Take `O=C(Nc1nc2ccc([N+](=O)[O-])cc2s1)c1cccnc1Nc1ccc(F)c(Cl)c1`: the inhibition of growth at 10 µM with IMR-32 was determined as 3%; in the assay with SK-N-SH it was 3%; with SiHa, 13%; in the assay on SW-620 it was 34%; in the assay on HCT-15, 0%; in assay [1] it was 28%. Moreover, the inhibition of growth at 10 µM turned out to be 9% with DU-145, 78% in the assay on A549, 61% with HEp-2 and 3% in the assay on OVCAR-5.
As for `COc1ccc(Nc2ncccc2-c2nc3n(n2)S(=O)(=O)c2ccccc2N3c2ccccc2)cc1`, the inhibition of growth at 10 µM in the assay with IMR-32 turned out to be 0%; with SK-N-SH, 0%; in the assay with SiHa, 0%; in the assay with SW-620, 14%; with HCT-15, 0%; in assay [1], 2%. The inhibition of growth at 10 µM in the assay with DU-145 was found to be 5%; in the assay with A549, 0%; in the assay with HEp-2, 10%; in the assay with OVCAR-5, 2%.
Take `CC(=O)O[C@H]1C(=O)[C@@]2(C)[C@H]([C@H](OC(=O)c3ccccc3)[C@]3(O)C[C@H](OC(=O)[C@H](O)[C@@H](NC(=O)c4ccccc4)c4ccccc4)C(C)=C1C3(C)C)[C@]1(OC(C)=O)CO[C@@H]1C[C@@H]2O` [PACLITAXEL]: the inhibition of growth at 10 µM in the assay with IMR-32 amounted to 46%; with SK-N-SH, 20%; in the assay on SiHa, 49%; with SW-620, 73%; with HCT-15, 37%; in [1] it was 59%. Further, the inhibition of growth at 10 µM in the assay on DU-145 was found to be 42%; in the assay on A549 it was 41%; in the assay on OVCAR-5 it was 51%.
With `CN1c2ccccc2S(=O)(=O)n2nc(-c3cccnc3Nc3cc(F)c(F)c(F)c3)nc21`, the inhibition of growth at 10 µM came to 28% in the assay on IMR-32; 18% in the assay with SK-N-SH; 15% with SiHa; 34% in the assay on SW-620; 9% in the assay on HCT-15; 26% in [1]. The inhibition of growth at 10 µM with DU-145 amounted to 13%; with A549, 14%; with HEp-2, 0%; in the assay with OVCAR-5, 8%.
With `COc1ccc2nc(NC(=O)c3cccnc3Nc3ccc(Cl)cc3Cl)sc2c1`, the inhibition of growth at 10 µM amounted to 6% with IMR-32; 14% with SK-N-SH; 16% in the assay on SiHa; 10% in the assay on SW-620; 24% with HCT-15; 4% in assay [1]. Further, the inhibition of growth at 10 µM in the assay with DU-145 was found to be 17%; with A549, 0%; in the assay on HEp-2, 17%; with OVCAR-5, 4%.
As for `COc1ccc2nc(NC(=O)c3cccnc3Nc3ccccc3)sc2c1`, the inhibition of growth at 10 µM is 26% with IMR-32; 26% with SK-N-SH; 63% in the assay with SiHa; 29% in the assay on SW-620; 0% in the assay with HCT-15; 11% in assay [1]. For the same molecule, the inhibition of growth at 10 µM was determined as 25% with DU-145, 9% in the assay with A549, 33% with HEp-2 and 6% with OVCAR-5.
For `O=S1(=O)c2ccccc2N(c2ccccc2)c2nc(-c3cccnc3Nc3cc(F)c(F)c(F)c3)nn21`, the inhibition of growth at 10 µM in the assay on IMR-32 is 48%; with SK-N-SH, 16%; in the assay on SiHa, 26%; in the assay with SW-620 it was 22%; in the assay with HCT-15 it was 0%; in assay [1] it was 14%. In addition, the inhibition of growth at 10 µM in the assay with DU-145 was 14%; in the assay on A549, 3%; in the assay on HEp-2, 52%; in the assay on OVCAR-5, 2%.
Take `CN1c2ccccc2S(=O)(=O)n2nc(-c3cccnc3Nc3ccccc3)nc21`: the inhibition of growth at 10 µM in the assay on IMR-32 is 0%; with SK-N-SH it was 0%; in the assay with SiHa, 0%; in the assay with SW-620, 32%; in the assay on HCT-15 it was 0%; in [1], 30%. For the same molecule, the inhibition of growth at 10 µM in the assay with DU-145 turned out to be 8%; in the assay with A549, 39%; with HEp-2, 0%; with OVCAR-5 it was 15%.
As to `COc1ccc(Nc2ncccc2-c2nc3n(n2)S(=O)(=O)c2ccccc2N3C)cc1`, the inhibition of growth at 10 µM in the assay with IMR-32 was determined as 15%; in the assay on SK-N-SH, 20%; in the assay with SiHa it was 11%; with SW-620, 24%; in the assay with HCT-15 it was 0%; in [1], 13%. Besides, the inhibition of growth at 10 µM came to 8% in the assay with DU-145, 70% with A549, 13% in the assay with HEp-2 and 4% in the assay on OVCAR-5.
Regarding `COc1ccc2nc(NC(=O)c3cccnc3Nc3ccc(F)cc3)sc2c1`, the inhibition of growth at 10 µM in the assay on IMR-32 is 2%; in the assay with SK-N-SH it was 24%; with SiHa it was 35%; with SW-620, 21%; in the assay on HCT-15 it was 0%; in assay [1], 2%. In addition, the inhibition of growth at 10 µM in the assay on DU-145 was found to be 32%; in the assay on A549, 5%; in the assay with HEp-2, 32%; with OVCAR-5, 3%.
Take `O=S1(=O)c2ccccc2N(c2ccccc2)c2nc(-c3cccnc3Nc3ccccc3)nn21`: the inhibition of growth at 10 µM in the assay with IMR-32 was determined as 56%; in the assay with SK-N-SH, 20%; with SiHa it was 23%; in the assay with SW-620, 23%; with HCT-15, 0%; in [1], 21%. Also, the inhibition of growth at 10 µM with DU-145 is 10%; with A549 it was 0%; with HEp-2, 0%; in the assay on OVCAR-5 it was 3%.
In the case of `COc1ccc2nc(NC(=O)c3cccnc3Nc3cc(F)c(F)c(F)c3)sc2c1`, the inhibition of growth at 10 µM in the assay on IMR-32 came to 55%; with SK-N-SH, 47%; in the assay with SiHa, 63%; with SW-620 it was 52%; in the assay on HCT-15, 21%; in assay [1] it was 43%. Moreover, the inhibition of growth at 10 µM with DU-145 was 28%; in the assay with A549, 6%; with HEp-2 it was 7%; in the assay with OVCAR-5, 25%.

The record behind these values is ChEMBL document CHEMBL1926589, “2-Anilinonicotinyl linked 2-aminobenzothiazoles and [1,2,4]triazolo[1,5-b] [1,2,4]benzothiadiazine conjugates as potential mitochondrial apoptotic inducers” (Bioorg Med Chem, 2011).
